For assay [1], the species on record is Cavia porcellus. Description: Compound was measured for open epicutaneous test on sensitized guinea pig after sensitization of compound itself. It counts as functional. Put shortly: (§1)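 Female Albino Himalayan spotted guinea pigs (300-500 g) sensitized by FCAT: hapten emulsified in Freund's complete adjuvant, 0.1 mL intradermal in shaved nuchal region, three injections on alternate days. After 2-week rest, 25 μL of 2% lactone in CH2Cl2 (others at same molar concentration) applied to 2-cm² area of shaved flank. Read at 24 h, scale 0-3.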

For assay [2], the species on record is Cavia porcellus. Description: Compound was measured for open epicutaneous test on sensitized guinea pig after sensitization of compound (4-Hydroxy-3-methylene-1-oxa-spiro[4.5]decan-2-one). It counts as functional. The procedure, abridged:
as §1

The species named for assay [3] is Cavia porcellus. Description: Compound was measured for open epicutaneous test on sensitized guinea pig after sensitization of compound (Acetic acid 3-methylene-2-oxo-1-oxa-spiro[4.5]dec-4-yl ester). It counts as functional. The procedure, abridged: as §1
Assay [4] is filed under the species Cavia porcellus. In words: Compound was measured for open epicutaneous test on sensitized guinea pig after sensitization of compound (3-Methylene-1-oxa-spiro[4.5]decan-2-one). The class given is functional. The procedure, abridged: as §1
Assay [5] is filed under the species Cavia porcellus. Description: Compound was measured for open epicutaneous test on sensitized guinea pig after sensitization of compound (Acetic acid 4-methylene-5-oxo-tetrahydro-furan-3-yl ester). It counts as functional. The procedure, abridged: as §1
Assay [6] is filed under the species Cavia porcellus. Description: Compound was measured for open epicutaneous test on sensitized guinea pig after sensitization of compound (4-Hydroxy-3-methylene-dihydro-furan-2-one). It counts as functional. Put shortly:
as §1

Assay [7] is filed under the species Cavia porcellus. In words: Compound was measured for open epicutaneous test on sensitized guinea pig after sensitization of compound (4-Hydroxy-3-methylene-1-oxa-spiro[4.5]decan-2-one). average skin reaction. The class given is functional. The procedure, abridged: as §1
Assay [8] is filed under the species Cavia porcellus. In words: Compound was measured for open epicutaneous test on sensitized guinea pig after sensitization of compound (4-Hydroxy-3-methylene-dihydro-furan-2-one) average skin reaction. It counts as functional. The procedure, abridged:
as §1

The species named for assay [9] is Cavia porcellus. In words: Compound was measured for open epicutaneous test on sensitized guinea pig after sensitization of compound (3-Methylene-1-oxa-spiro[4.5]decan-2-one) average skin reaction. The class given is functional. The procedure, abridged: as §1
The species entered for assay [10] is Cavia porcellus. Description: Compound was measured for open epicutaneous test on sensitized guinea pig after sensitization of compound (Acetic acid 4-methylene-5-oxo-tetrahydro-furan-3-yl ester) average skin reaction. It counts as functional. Put shortly: as §1
For assay [11], the species on record is Cavia porcellus. In words: Compound was measured for open epicutaneous test on sensitized guinea pig after sensitization of compound 1a.

As to `C=C1C(=O)OC[C@@H]1O`, the Sensitized animals in the assay listed under Cavia porcellus [1] amounted to 6; in the assay listed under Cavia porcellus [2] it was 0; in the assay filed under Cavia porcellus [3] it was 0; in the assay filed under Cavia porcellus [4], 0; in the assay filed under Cavia porcellus [5], 6; in the assay filed under Cavia porcellus [6], 6.
Consider `C=C1C(=O)OC2(CCCCC2)[C@@H]1OC(C)=O`, for which the Sensitized animals in the assay filed under Cavia porcellus [1] was 6; in the assay listed under Cavia porcellus [2], 6; in the assay listed under Cavia porcellus [3], 6; in the assay listed under Cavia porcellus [4] it was 6; in the assay filed under Cavia porcellus [5] it was 0; in the assay listed under Cavia porcellus [6] it was 0. Also, the Average skin reaction in the assay listed under Cavia porcellus [7] is reported as 1.8; in the assay filed under Cavia porcellus [3] it was 3; in the assay listed under Cavia porcellus [8] it was 0; in the assay listed under Cavia porcellus [9] it was 1.7; in the assay filed under Cavia porcellus [10], 0; in the assay listed under Cavia porcellus [11], 0.
For the compound `C=C1C(=O)OC2(CCCCC2)[C@@H]1O`, the Sensitized animals in the assay filed under Cavia porcellus [1] is given as 0; in the assay filed under Cavia porcellus [2], 6; in the assay listed under Cavia porcellus [3], 6; in the assay listed under Cavia porcellus [4], 6; in the assay filed under Cavia porcellus [5] it was 0; in the assay filed under Cavia porcellus [6], 0. Also, the Average skin reaction in the assay listed under Cavia porcellus [7] is 0.7; in the assay listed under Cavia porcellus [3], 0.5; in the assay filed under Cavia porcellus [8], 0; in the assay filed under Cavia porcellus [9], 0.4; in the assay filed under Cavia porcellus [10] it was 0; in the assay filed under Cavia porcellus [11], 0.
Regarding `C=C1C(=O)OC[C@@H]1OC(C)=O`, the Sensitized animals worked out at 6 in the assay listed under Cavia porcellus [1]; 0 in the assay listed under Cavia porcellus [2]; 0 in the assay listed under Cavia porcellus [3]; 0 in the assay filed under Cavia porcellus [4]; 6 in the assay filed under Cavia porcellus [5]; 4 in the assay filed under Cavia porcellus [6]. For the same compound, the Average skin reaction in the assay filed under Cavia porcellus [7] was found to be 0; in the assay filed under Cavia porcellus [3] it was 0; in the assay filed under Cavia porcellus [8], 0.3; in the assay filed under Cavia porcellus [9], 0; in the assay filed under Cavia porcellus [10], 0.8; in the assay filed under Cavia porcellus [11] it was 0.4.
In the case of `C=C1CC2(CCCCC2)OC1=O`, the Sensitized animals was determined as 0 in the assay listed under Cavia porcellus [1]; 6 in the assay listed under Cavia porcellus [2]; 6 in the assay listed under Cavia porcellus [3]; 6 in the assay listed under Cavia porcellus [4]; 0 in the assay listed under Cavia porcellus [5]; 0 in the assay filed under Cavia porcellus [6]. Moreover, the Average skin reaction in the assay filed under Cavia porcellus [7] is 1.7; in the assay listed under Cavia porcellus [3], 0.8; in the assay listed under Cavia porcellus [8], 0; in the assay listed under Cavia porcellus [9], 1.2; in the assay listed under Cavia porcellus [10], 0; in the assay listed under Cavia porcellus [11], 0.
For the compound `C=C1CCOC1=O` [TULIPALINE A], the Sensitized animals came out at 6 in the assay filed under Cavia porcellus [1]; 0 in the assay filed under Cavia porcellus [2]; 0 in the assay filed under Cavia porcellus [3]; 0 in the assay filed under Cavia porcellus [4]; 6 in the assay filed under Cavia porcellus [5]; 6 in the assay filed under Cavia porcellus [6]. The Average skin reaction amounted to 0 in the assay listed under Cavia porcellus [7]; 0 in the assay listed under Cavia porcellus [3]; 1.1 in the assay filed under Cavia porcellus [8]; 0 in the assay listed under Cavia porcellus [9]; 1.1 in the assay filed under Cavia porcellus [10]; 2 in the assay listed under Cavia porcellus [11].

The record behind these values is ChEMBL document CHEMBL1123191, “Allergenic alpha-methylene-gamma-butyrolactones. Study of the capacity of beta-acetoxy- and beta-hydroxy-alpha-methylene-gamma-butyrolactones to induce allergic contact dermatitis in guinea pigs” (1986).
